Data as given in PMC8103808 (Journal of medicinal chemistry, 2020).
Entries after “also recorded” stand apart in the source; their conditions may differ. Values belong to the molecule of their own block, whether it stands above or below them.

Columns and labels:
serum albumin = serum albumin (Bos taurus, UniProt P02769); experiment: Gel-based binding in cell-free medium with fetal bovine serum; settings: cell-free medium supplemented with fetal bovine serum
How it was run: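 Cell-free DMEM, with 10% FBS added, was incubated overnight at 37 °C with 20 μM BODIPY-labelled test compound. Binding to serum albumin was assessed by in-gel imaging of the labelled protein.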

PDIA1 [1] = target: T1, PDIA1 (Homo sapiens, UniProt P07237); experiment: PDI reductase assay; type: biochemical
PDI [2] = target: T2, PDI (Homo sapiens, UniProt P07237); experiment: Thermal shift assay; type: binding; settings: oxidized PDI; 100 μM compound
PDI b′ domain = PDI b′ domain (Homo sapiens, UniProt P07237); experiment: ANS spectral scan; type: binding; settings: 5 μM PDI, 100 μM compound
How it was run: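 Recombinant N-terminally His-tagged human PDI, expressed in E. coli BL21(DE3) and Ni-NTA purified, at 5 μM with 100 μM test compound or matching DMSO in TBS for 1 h at 37 °C. ANS then added and incubated 20 min at 25 °C in the dark. Fluorescence spectrum recorded at Ex 370 nm, Em 400–700 nm.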

PDI [3] = target: T2, PDI; experiment: Reversibility; type: biochemical; settings: for PDI activity recovery after 100-fold dilution: 50 μM compound with 40 μM PDI, 3 h at room temperature; for PDI activity recovery after dilution: compound concentrations 10 times that of the protein
PDIA2 [4] = target: T3, PDIA2 (Homo sapiens, UniProt Q13087); experiment: PDI reductase assay with PDIA2; type: biochemical
T3 sequence (Q13087 22-525): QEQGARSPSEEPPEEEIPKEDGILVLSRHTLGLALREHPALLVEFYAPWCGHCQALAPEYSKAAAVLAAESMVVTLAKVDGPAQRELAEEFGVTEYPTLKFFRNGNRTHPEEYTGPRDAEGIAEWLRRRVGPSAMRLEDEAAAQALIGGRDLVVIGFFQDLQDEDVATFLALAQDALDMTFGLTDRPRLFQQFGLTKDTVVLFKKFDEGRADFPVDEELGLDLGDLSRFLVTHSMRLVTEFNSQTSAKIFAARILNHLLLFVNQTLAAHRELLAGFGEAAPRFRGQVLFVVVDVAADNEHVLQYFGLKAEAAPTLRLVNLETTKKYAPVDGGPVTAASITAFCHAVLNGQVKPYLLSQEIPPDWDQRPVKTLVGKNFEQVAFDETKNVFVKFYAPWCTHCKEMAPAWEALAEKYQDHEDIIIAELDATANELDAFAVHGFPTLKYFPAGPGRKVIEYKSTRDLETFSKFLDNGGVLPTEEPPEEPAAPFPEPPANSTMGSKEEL

PDI H256A mutant = PDI H256A mutant (Homo sapiens, UniProt P07237, H256A); experiment: PDI reductase assay with H256A mutant; type: biochemical; settings: Histidine 256 in b′ domain mutated to alanine
How it was run: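 H256A PDI was made by site-directed mutagenesis, expressed in BL21(DE3) and purified like wild type. Enzyme (0.4 μM or 50 nM) was preincubated with test compound for 1 h at 37 °C in 100 mM sodium phosphate, 2 mM EDTA, 8 μM DTT, pH 7.0. DTT (500 μM; 125 μM for 50 nM enzyme) and 130 μM bovine insulin were added, and reduction proceeded at room temperature. Insulin B-chain aggregation was read at 620 nm, and activity calculated from ΔOD over 60 min (180 min for 50 nM).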

PDIA3 [5] = target: T4, PDIA3 (Homo sapiens, UniProt P30101); experiment: Gel-based binding assay with recombinant PDIA3; settings: recombinant protein
T4 sequence (P30101 25-505): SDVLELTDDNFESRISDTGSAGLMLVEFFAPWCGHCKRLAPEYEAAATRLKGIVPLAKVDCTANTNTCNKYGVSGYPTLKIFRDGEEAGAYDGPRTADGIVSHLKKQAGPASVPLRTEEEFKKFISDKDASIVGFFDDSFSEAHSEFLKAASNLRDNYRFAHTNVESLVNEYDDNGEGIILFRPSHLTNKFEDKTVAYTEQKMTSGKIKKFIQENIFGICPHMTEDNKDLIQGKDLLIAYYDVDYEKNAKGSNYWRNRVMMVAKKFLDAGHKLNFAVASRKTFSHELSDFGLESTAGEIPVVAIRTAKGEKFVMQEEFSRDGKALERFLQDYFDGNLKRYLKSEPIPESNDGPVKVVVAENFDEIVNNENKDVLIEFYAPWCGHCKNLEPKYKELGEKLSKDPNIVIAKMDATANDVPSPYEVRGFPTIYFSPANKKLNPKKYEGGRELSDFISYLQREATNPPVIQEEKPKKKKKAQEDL
How it was run: (§1)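 Each protein at 3.5 µM in CelLytic M buffer was incubated with BODIPY-labelled test compound overnight at room temperature. PDIA1 and PDIA2 are recombinant human; PDIA1 is His-tagged and expressed in E. coli BL21(DE3). Samples were boiled in Laemmli or non-reducing sample buffer, resolved on 10% polyacrylamide gels, and imaged immediately for labelled protein.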

BSA = BSA (Bos taurus, UniProt P02769); experiment: Gel-based binding assay with BSA; design: species or system bovine
How it was run: as §1

PDIA1 [6] = target: T1, PDIA1; experiment: Gel-based binding assay with recombinant PDIA1; settings: recombinant protein
How it was run: as §1

PDIA2 [7] = target: T3, PDIA2; experiment: Gel-based binding assay with recombinant PDIA2; settings: recombinant protein
How it was run: as §1

U−118 MG cells = experiment: Colony formation assay with or without BSO pretreatment; type: cell-based, human; settings: BSO pretreatment 24 h
How it was run: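 U-118 MG cells grown in RPMI-1640 with 10% FBS were seeded at 600 cells/well and allowed to attach. Serial dilutions of buthionine sulfoximine were added 24 h later, with pretreatment overnight (24 h per legend), then serial dilutions of test compound. Cells were cultured 10–14 days until colonies formed, stained 1 h with crystal violet/formaldehyde/methanol, washed with water and imaged.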

PDIA1 [8] = target: T1, PDIA1; experiment: Glutathione competition in PDI reductase assay; type: biochemical; settings: 5 mM GSH
PDI [9] = target: T2, PDI; experiment: Protein mass spectrometry; type: binding; settings: 10 μM PDI, 100 μM DTT, 100 μM compound
How it was run: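 Recombinant human PDI (10 μM) was incubated with 100 μM test compound and 100 μM DTT for 30 min before injection for Q-TOF intact-protein mass spectrometry to detect covalent adducts.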

U−87 MG cells [10] = experiment: MTT growth inhibition assay in U-87 MG cells; type: cell-based; settings: Homo sapiens, read-out: MTT (% inhibition at 30 μM)
How it was run: (§2)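 Cells were grown at 37 °C, 5% CO₂ in 10% FBS medium: DMEM for U-87 MG, RPMI-1640 for A-172. Duplicate wells of 3000–5000 cells were attached overnight, then exposed to 30 μM test compound for 72 h. MTT (3 mg/mL) was added for 4 h at 37 °C and formazan dissolved in DMSO before reading A570. Inhibition (%) = [1−(At−Ab)/(Ac−Ab)]×100.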

PDI [11] = target: T2, PDI; experiment: Gel-based competition with fluorescent probe PACMA57; type: binding; settings: 100 μM compound
U−87 MG cells [12] = experiment: Bromouridine nascent RNA sequencing; type: cell-based, human; settings: 20 μM, 4 h; GSEA
PDI [13] = target: T2, PDI; experiment: kinact/KI determination in PDI reductase assay with reduced PDI; type: biochemical
PDIA3 [14] = target: T4, PDIA3; experiment: PDI reductase assay with PDIA3; type: biochemical
A-172 cells = experiment: MTT growth inhibition assay in A-172 cells; type: cell-based; settings: Homo sapiens, A 172, read-out: MTT (% inhibition at 30 μM)
How it was run: as §2

T2 sequence (P07237 18-508): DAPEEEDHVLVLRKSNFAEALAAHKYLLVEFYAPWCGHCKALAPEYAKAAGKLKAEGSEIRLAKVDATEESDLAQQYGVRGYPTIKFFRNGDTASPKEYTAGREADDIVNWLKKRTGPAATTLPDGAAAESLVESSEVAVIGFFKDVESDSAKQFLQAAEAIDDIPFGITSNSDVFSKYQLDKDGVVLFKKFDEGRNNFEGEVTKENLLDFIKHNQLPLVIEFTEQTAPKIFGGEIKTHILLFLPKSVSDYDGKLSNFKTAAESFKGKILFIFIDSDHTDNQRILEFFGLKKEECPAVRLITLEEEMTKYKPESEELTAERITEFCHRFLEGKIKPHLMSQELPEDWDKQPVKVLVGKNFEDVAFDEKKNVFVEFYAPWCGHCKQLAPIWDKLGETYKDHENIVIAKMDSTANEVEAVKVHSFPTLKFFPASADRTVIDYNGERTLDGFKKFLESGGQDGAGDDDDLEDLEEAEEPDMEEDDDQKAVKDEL
T1 sequence (P07237 18-508): as above
Chain of serum albumin (P02769 25-607): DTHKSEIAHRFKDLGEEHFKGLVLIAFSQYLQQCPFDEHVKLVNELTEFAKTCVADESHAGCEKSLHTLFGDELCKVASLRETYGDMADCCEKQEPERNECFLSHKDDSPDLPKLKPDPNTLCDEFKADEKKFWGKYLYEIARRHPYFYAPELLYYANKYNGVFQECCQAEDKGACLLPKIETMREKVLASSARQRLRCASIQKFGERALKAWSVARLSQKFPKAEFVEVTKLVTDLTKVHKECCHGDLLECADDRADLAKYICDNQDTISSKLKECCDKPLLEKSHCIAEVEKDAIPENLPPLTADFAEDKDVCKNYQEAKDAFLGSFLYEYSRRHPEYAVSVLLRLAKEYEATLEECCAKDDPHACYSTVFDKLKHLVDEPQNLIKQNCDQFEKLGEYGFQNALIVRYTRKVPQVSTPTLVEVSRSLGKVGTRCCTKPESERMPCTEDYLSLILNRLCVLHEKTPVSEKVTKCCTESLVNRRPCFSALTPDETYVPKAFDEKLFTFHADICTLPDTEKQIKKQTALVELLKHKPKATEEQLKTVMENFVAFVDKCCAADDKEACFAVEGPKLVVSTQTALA
Chain of PDI H256A mutant (P07237 18-508 H256A): as the sequence (P07237 18-508) above, with H239A counted along it
Chain of PDI b′ domain (P07237 18-508): as the sequence (P07237 18-508) above
Chain of BSA (P02769 25-607): as the sequence (P02769 25-607) above

binding to serum albumin (serum albumin): bound to serum albumin
PDI inhibition in the PDI reductase assay (in words) (PDIA1 [1]): did not inhibit PDI activity
SMILES: CC1=CC(C)=[N+]2C1=C(c1ccc(NC(=O)c3ccc(C(c4cc5c(cc4O)OCO5)N4CCCCC4)cc3)cc1)c1c(C)cc(C)n1[B-]2(F)F (centres unmarked) [compound 15, N-(4-(5,5-Difluoro-1,3,7,9-tetramethyl-5H-4λ^4,5λ^4-dipyrrolo[1,2-c:2’,1’-f][1,3,2]diazaborinin-10-yl)phenyl)-4-((6-hydroxybenzo[d][1,3]dioxol-5-yl)(piperidin-1-yl)methyl)benzamide]

competition with ANS fluorescence (PDI b′ domain): did not lower the fluorescence of ANS
PDI activity recovery after dilution (PDI [3]): too active at this ratio
inhibition of PDIA2 activity (PDIA2 [4]): inhibited activity of PDIA2
activity against H256A mutant PDI (PDI H256A mutant): retained their activity
SMILES: Oc1c(C(Nc2ccccn2)c2ccc(Cl)cc2)ccc2cccnc12 (centres unmarked) [CD343]
stabilization of PDI to thermal degradation (PDI [2]): did not stabilize PDI to thermal degradation
PDI activity recovery after 100-fold dilution (PDI [3]): did not maintain the characteristics of the high concentration of inhibitor after dilution

binding to serum albumin (serum albumin): bound to serum albumin
binding to PDIA3 (PDIA3 [5]): bound
binding to BSA (BSA): bound
binding to PDIA1 (PDIA1 [6]): covalently binds; also recorded: bound
binding to PDIA2 (PDIA2 [7]): bound
SMILES: CC1=CC(C)=[N+]2C1=C(c1ccc(C(=O)NCCNC(=O)c3ccc(C(c4cc5c(cc4O)OCO5)N4CCCCC4)cc3)cc1)c1c(C)cc(C)n1[B-]2(F)F (centres unmarked) [compound 16]

covalent binding to PDI by mass spectrometry (PDI [9]): bound to PDI
SMILES: Oc1c(C(c2ccc(F)cc2)N2CCN(C(c3ccc(F)cc3)c3ccc4cncnc4c3O)CC2)ccc2cncnc12 (centres unmarked) [5d dimer]
potency in colony formation assay, dependence on BSO (U−118 MG cells): more potent and its potency was not dependent on BSO addition
PDI inhibition in the presence of competing glutathione (PDIA1 [8]): less sensitive to glutathione competition than the monomer

PDI inhibition in the PDI reductase assay (in words) (PDIA1 [1]): completely lost activity
competition with PACMA57 for binding to PDI (PDI [11]): did not compete with PACMA57
SMILES: Oc1cc2c(cc1C(c1ccc(F)cc1)N1CCCCC1)CCC2 (centres unmarked) [6f, 6-((4-Fluorophenyl)(piperidin-1-yl)methyl)-2,3-dihydro-1H-inden-5-ol]
covalent binding to PDI by mass spectrometry (PDI [9]): did not demonstrate covalent binding to PDI
inhibition at 30 µM (U−87 MG cells [10]): 13%

SMILES: Oc1c(C(c2ccncc2)N2CCCCC2)ccc2ccoc12 (centres unmarked) [5p, 6-(Piperidin-1-yl(pyridin-4-yl)methyl)benzofuran-7-ol]
effect on transcription (gene set enrichment) (U−87 MG cells [12]): upregulates transcription of genes involved in the unfolded protein response
inhibition at 30 µM (U−87 MG cells [10]): 1%

PDI inhibition in the presence of competing glutathione (PDIA1 [8]): maintained potency
SMILES: CN(C)c1ccc(C(Nc2ncccn2)c2cc3c(cc2O)OCO3)cc1 (centres unmarked) [compound 14, 6-((4-(Dimethylamino)phenyl)(pyrimidin-2-ylamino)methyl)benzo[d][1,3]dioxol-5-ol]

kinact/KI (PDI [13]): 200 M⁻¹ s⁻¹
SMILES: C#CC(=O)N(c1ccc(OC)cc1OC)C(C(=O)NCC(=O)OCC)c1cccs1 (centres unmarked) [PACMA31, reference compound]
stabilization of PDI to thermal degradation (PDI [2]): did not stabilize PDI to thermal degradation

inhibition of PDIA3 activity (PDIA3 [14]): could also inhibit PDIA3 activity
kinact/KI (PDI [13]): 2600 M⁻¹ s⁻¹
competition with ANS fluorescence (PDI b′ domain): did not lower the fluorescence of ANS
inhibition of PDIA2 activity (PDIA2 [4]): inhibited activity of PDIA2
activity against H256A mutant PDI (PDI H256A mutant): retained their activity
SMILES: COc1ccc(C(c2cc3c(cc2O)OCO3)N2CCOCC2)cc1OC (centres unmarked) [AS15]
stabilization of PDI to thermal degradation (PDI [2]): did not stabilize PDI to thermal degradation
PDI activity recovery after 100-fold dilution (PDI [3]): did not maintain the characteristics of the high concentration of inhibitor after dilution
PDI activity recovery after dilution (PDI [3]): behave like the expected irreversible inhibitor

SMILES: Oc1cc2c(cc1C(c1ccccc1)N1CCCCC1)OCO2 (centres unmarked) [6b, 6-(phenyl(piperidin-1-yl)methyl)benzo[d][1,3]dioxol-5-ol]
inhibition at 30 µM (A-172 cells): 17%

SMILES: COC(=O)C1(C)c2[nH]c3ccccc3c2CCN1C(=O)CCl (centres unmarked) [16F16]
kinact/KI (PDI [13]): 170 M⁻¹ s⁻¹

PDI inhibition in the presence of competing glutathione (PDIA1 [8]): remained active
SMILES: O=c1c(O[C@@H]2O[C@H](CO)[C@@H](O)[C@H](O)[C@H]2O)c(-c2ccc(O)c(O)c2)oc2cc(O)cc(O)c12 [isoquercetin, reference compound]

PDI inhibition in the presence of competing glutathione (PDIA1 [8]): maintained potency
covalent binding to PDI by mass spectrometry (PDI [9]): bound to PDI
SMILES: Oc1c(C(c2ccc(F)cc2)N2CCNCC2)ccc2cncnc12 (centres unmarked) [5d, 7-((4-Fluorophenyl)(piperazin-1-yl)methyl)quinazolin-8-ol]
potency in colony formation assay, dependence on BSO (U−118 MG cells): more sensitive to BSO addition

PDI activity recovery after dilution (PDI [3]): too active at this ratio
covalent binding to PDI by mass spectrometry (PDI [9]): bound reduced PDI at three sites
SMILES: COc1cccc(C(c2cc3c(cc2O)OCO3)N2CCOCC2)c1OC (centres unmarked) [6a, 6-((2,3-Dimethoxyphenyl)(morpholino)methyl)benzo[d][1,3]dioxol-5-ol]
